For two compounds, log2FC results are on record in ChEMBL document CHEMBL5674883, “The Heterochromatin Landscape in Migrating Cells and the Importance of H3K27me3 for Associated Transcriptome Alterations” (Cells, 2018).

Holding throughout (assay type): cell-based
For experiment [1], the target named is Histone-lysine N-methyltransferase EZH2 (Mus musculus) (UniProt Q61188). The experiment is described as follows: Inhibition of EZH2 in mouse B16-F1 migrating cells assessed as fold change in H3K27me3-independent regulated Csrnp1-mRNA expression at 3 uM measured by […] analysis relative to control cells. In a few lines: (§1)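 Confluent B16-F1 cells on fibronectin-coated plates were scratched at multiple sites, washed once with DMEM and left to migrate 3 h in growth medium (37 °C, 7% CO2); unscratched cells served as control. GSK343 (3 µM) was added 3 h before lysis. Poly A mRNA was sequenced (RNA-seq), with 5 replicates for untreated and 3 for treated cells. Differential expression was called by linear model with batch correction, at FDR <0.05 and fold change ≥1.3.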

The target is the same in experiment [2]. As to the kind of experiment: Inhibition of EZH2 in mouse B16-F1 migrating cells assessed as fold change in H3K27me3-independent regulated Pwwp2b-mRNA expression at 3 uM measured by […] analysis relative to control cells. In a few lines:
as §1

Experiment [3] has the same target. As to the kind of experiment: Inhibition of EZH2 in mouse B16-F1 migrating cells assessed as fold change in H3K27me3-buffered regulated Kcnj14-mRNA expression at 3 uM measured by ChIP-seq analysis relative to control cells. In a few lines: (§2)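 Confluent B16-F1 cells on fibronectin-coated plates, cultured at 37 °C and 7% CO2, were scratched at multiple sites to induce migration. They were then held 3 h in growth medium containing 3 µM GSK343, with the inhibitor added 3 h before lysis. Unscratched cells served as controls. Poly A mRNA was analysed by RNA-seq (n=3 GSK343, n=5 controls). Linear models removed batch effects, and buffered genes were those altered only under GSK343 (FDR <0.05, fold change >1.3).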

Experiment [4] shares this target. As to the kind of experiment: Inhibition of EZH2 in mouse B16-F1 migrating cells assessed as fold change in H3K27me3-buffered regulated Ern1-mRNA expression at 3 uM measured by ChIP-seq analysis relative to control cells. In a few lines: as §2
The target is the same in experiment [5]. The experiment is described as follows: Inhibition of EZH2 in mouse B16-F1 migrating cells assessed as fold change in H3K27me3-buffered regulated Itpk1-mRNA expression at 3 uM measured by […] analysis relative to control cells. Put shortly: as §2
Experiment [6] shares this target. As to the kind of experiment: Inhibition of EZH2 in mouse B16-F1 migrating cells assessed as fold change in H3K27me3-buffered regulated Mef2d-mRNA expression at 3 uM measured by […] analysis relative to control cells. In a few lines:
as §2

Experiment [7] shares this target. The experiment is described as follows: Inhibition of EZH2 in mouse B16-F1 migrating cells assessed as fold change in H3K27me3-buffered regulated Tead4-mRNA expression at 3 uM measured by […] analysis relative to control cells. In a few lines:
as §1

Experiment [8] has the same target. The experiment is described as follows: Inhibition of EZH2 in mouse B16-F1 migrating cells assessed as fold change in H3K27me3-buffered regulated Pcf11-mRNA expression at 3 uM measured by […] analysis relative to control cells. Put shortly: as §2
Experiment [9] has the same target. The experiment is described as follows: Inhibition of EZH2 in mouse B16-F1 migrating cells assessed as fold change in H3K27me3-buffered regulated Map3k20-mRNA expression at 3 uM measured by ChIP-seq analysis relative to control cells. Put shortly:
as §2

Experiment [10] shares this target. As to the kind of experiment: Inhibition of EZH2 in mouse B16-F1 migrating cells assessed as fold change in H3K27me3-buffered regulated Rev3l-mRNA expression at 3 uM measured by ChIP-seq analysis relative to control cells. Put shortly: as §2
Experiment [11] deals with T1, RNA polymerase II (Mus musculus) (UniProt P08775+Q8CFI7+P97760+A0A3Q4L2S8+Q80UW8+P61219+P62488+Q923G2+P60898+O08740+Q63871+P62876). The experiment is described as follows: Inhibition of RNA polymerase II in mouse B16-F1 migrating cells assessed as fold change in Fosb-RNA stability at 0.1 mM measured by ChIP-seq analysis relative to control cells.
Experiment [12] concerns the target T1, RNA polymerase II (Mus musculus). As to the kind of experiment: Inhibition of RNA polymerase II in mouse B16-F1 migrating cells assessed as fold change in Plekha2-RNA stability at 0.1 mM measured by […] analysis relative to control cells.
For experiment [13] the target is unchanged. The experiment is described as follows: Inhibition of RNA polymerase II in mouse B16-F1 migrating cells assessed as fold change in Fth1-RNA stability at 0.1 mM measured by ChIP-seq analysis relative to control cells.
The target is the same in experiment [14]. The experiment is described as follows: Inhibition of RNA polymerase II in mouse B16-F1 migrating cells assessed as fold change in Alg2-RNA stability at 0.1 mM measured by […] analysis relative to control cells.
For experiment [15] the target is unchanged. As to the kind of experiment: Inhibition of RNA polymerase II in mouse B16-F1 migrating cells assessed as fold change in Mtch1-RNA stability at 0.1 mM measured by ChIP-seq analysis relative to control cells.
Experiment [16] shares this target. As to the kind of experiment: Inhibition of RNA polymerase II in mouse B16-F1 migrating cells assessed as fold change in Lamp2-RNA stability at 0.1 mM measured by ChIP-seq analysis relative to control cells.
For experiment [17] the target is unchanged. As to the kind of experiment: Inhibition of RNA polymerase II in mouse B16-F1 migrating cells assessed as fold change in Socs5-RNA stability at 0.1 mM measured by […] analysis relative to control cells.
The target is the same in experiment [18]. As to the kind of experiment: Inhibition of RNA polymerase II in mouse B16-F1 migrating cells assessed as fold change in Gria4-RNA stability at 0.1 mM measured by ChIP-seq analysis relative to control cells.
The target is the same in experiment [19]. As to the kind of experiment: Inhibition of RNA polymerase II in mouse B16-F1 migrating cells assessed as fold change in Dido1-RNA stability at 0.1 mM measured by […] analysis relative to control cells. Put shortly: (§3)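 Mouse B16-F1 melanoma cells grown to confluence on fibronectin in DMEM/10% FCS at 37 °C, 7% CO2. Migration induced by multiple scratches and 3 h incubation; unscratched controls. DRB 0.1 mM added 3 h before lysis. RNA from poly A-selected mRNA was sequenced (RNA-seq, three replicates per DRB group). Fold change computed for DRB-treated migrating vs DRB-treated control cells; cutoffs fold change >1.3, FDR <0.05.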

The target is the same in experiment [20]. As to the kind of experiment: Inhibition of RNA polymerase II in mouse B16-F1 migrating cells assessed as fold change in Ets1-RNA stability at 0.1 mM measured by […] analysis relative to control cells. In a few lines: as §3
Experiment [21] has the same target. The experiment is described as follows: Inhibition of RNA polymerase II in mouse B16-F1 migrating cells assessed as fold change in Ifit2-RNA stability at 0.1 mM measured by […] analysis relative to control cells. In a few lines: as §3
The target is the same in experiment [22]. As to the kind of experiment: Inhibition of RNA polymerase II in mouse B16-F1 migrating cells assessed as fold change in Repin1-RNA stability at 0.1 mM measured by […] analysis relative to control cells.
Experiment [23] shares this target. As to the kind of experiment: Inhibition of RNA polymerase II in mouse B16-F1 migrating cells assessed as fold change in Pde12-RNA stability at 0.1 mM measured by […] analysis relative to control cells.
For experiment [24] the target is unchanged. The experiment is described as follows: Inhibition of RNA polymerase II in mouse B16-F1 migrating cells assessed as fold change in Rest-RNA stability at 0.1 mM measured by […] analysis relative to control cells.

Each structure is given as a SMILES string.

Chain of Histone-lysine N-methyltransferase EZH2 (Mus musculus) (Q61188 whole entry): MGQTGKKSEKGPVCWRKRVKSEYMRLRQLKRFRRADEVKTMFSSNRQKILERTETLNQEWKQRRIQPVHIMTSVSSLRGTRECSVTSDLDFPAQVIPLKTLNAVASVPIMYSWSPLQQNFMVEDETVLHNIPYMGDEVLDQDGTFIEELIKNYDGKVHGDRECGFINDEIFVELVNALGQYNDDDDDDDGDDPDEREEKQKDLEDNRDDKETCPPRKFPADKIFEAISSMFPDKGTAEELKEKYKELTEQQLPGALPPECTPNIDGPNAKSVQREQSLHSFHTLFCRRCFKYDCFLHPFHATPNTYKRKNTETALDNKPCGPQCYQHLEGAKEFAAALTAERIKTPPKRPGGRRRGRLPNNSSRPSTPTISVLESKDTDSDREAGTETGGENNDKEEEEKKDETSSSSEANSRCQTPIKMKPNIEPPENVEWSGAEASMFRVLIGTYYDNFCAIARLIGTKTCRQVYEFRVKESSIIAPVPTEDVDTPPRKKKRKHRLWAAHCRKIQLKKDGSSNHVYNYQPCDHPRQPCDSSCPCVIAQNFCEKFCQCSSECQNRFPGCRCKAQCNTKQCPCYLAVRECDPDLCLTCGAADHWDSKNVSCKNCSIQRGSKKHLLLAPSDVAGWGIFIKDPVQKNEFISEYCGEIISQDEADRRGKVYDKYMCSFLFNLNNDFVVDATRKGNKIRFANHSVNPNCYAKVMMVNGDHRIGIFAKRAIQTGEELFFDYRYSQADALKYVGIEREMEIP

As to `CCCc1cc(C)[nH]c(=O)c1CNC(=O)c1cc(-c2ccnc(N3CCN(C)CC3)c2)cc2c1cnn2C(C)C`, the log2FC worked out at 0.64 in experiment [1]; 0.46 in [2]; 1.07 in experiment [3]; 0.72 in experiment [4]; 0.51 in experiment [5]; 0.41 in experiment [6]. For the same compound, the log2FC was 0.38 in [7], -0.39 in [8], -0.41 in experiment [9] and -0.47 in experiment [10].

As to `OC[C@H]1O[C@@H](n2cnc3cc(Cl)c(Cl)cc32)[C@H](O)[C@@H]1O`, the log2FC in experiment [11] was 2.03; in experiment [12] it was 0.71; in experiment [13] it was 0.6; in [14], 0.52; in experiment [15], 0.46; in experiment [16] it was -0.43. Besides, the log2FC in [17] is -0.48; in experiment [18] it was -0.5; in experiment [19], -0.53; in experiment [20] it was -0.65; in experiment [21], -0.69; in experiment [22] it was -0.71. Further, the log2FC in [23] was -0.77; in experiment [24], -0.79.
